Data from ChEMBL document CHEMBL1921785, “Exploration of in vitro time point quantitative evaluation of newly synthesized benzimidazole and benzothiazole derivatives as potential antibacterial agents” (2011).

Assays:
Assay type in all cases: functional
Shigella dysenteriae [1] = test: Antibacterial activity against Shigella dysenteriae assessed as zone of growth inhibition at 0.2 mg/ml after 18 to 24 hrs by Kirby-Bauer agar diffusion method; settings: read-out: DIZ
Staphylococcus aureus [2] = test: Antibacterial activity against Staphylococcus aureus MTCC 3160 assessed as zone of growth inhibition at 0.2 mg/ml after 18 to 24 hrs by Kirby-Bauer agar diffusion method; settings: read-out: DIZ
Method in brief: (§1)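 Kirby-Bauer disc diffusion on Mueller-Hinton agar, following CLSI 2007 guidelines, with ciprofloxacin as reference drug. Read-out is the diameter of the zone of growth inhibition in mm.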

Bacillus cereus [3] = test: Antibacterial activity against Bacillus cereus MTCC 430 assessed as zone of growth inhibition at 0.2 mg/ml after 18 to 24 hrs by Kirby-Bauer agar diffusion method; settings: read-out: DIZ; method in brief: as §1
Bacillus cereus [4] = test: Bactericidal activity against Bacillus cereus MTCC 430 assessed as log reduction in bacterial count at 0.2 mg/mL up to 48 hrs by time-kill assay
Method in brief: (§2)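 Time-kill by pour plate. Overnight 37 °C cultures in Mueller-Hinton broth were dosed at about 0.2 mg/mL and incubated at 37 °C for up to 72 h, with broth replenished every 24 h. Samples were taken over time, serially diluted, and pour-plated on MHA at 37 °C for 18–24 h. Colonies were counted as CFU/ml against untreated culture controls.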

Staphylococcus aureus [5] = test: Bactericidal activity against Staphylococcus aureus MTCC 3160 assessed as time required to complete extermination of bacteria at 0.2 mg/mL by time-kill assay; method in brief: as §2
Vibrio cholerae [6] = test: Antibacterial activity against Vibrio cholerae MTCC 3904 assessed as zone of growth inhibition at 0.2 mg/ml after 18 to 24 hrs by Kirby-Bauer agar diffusion method; settings: read-out: DIZ
Escherichia coli [7] = test: Antibacterial activity against Escherichia coli MTCC 1610 assessed as zone of growth inhibition at 0.2 mg/ml after 18 to 24 hrs by Kirby-Bauer agar diffusion method; settings: read-out: DIZ; method in brief: as §1
Vibrio cholerae [8] = test: Bactericidal activity against Vibrio cholerae MTCC 3904 assessed as time required to complete extermination of bacteria at 0.2 mg/mL by time-kill assay
Bacillus cereus [9] = test: Bactericidal activity against Bacillus cereus MTCC 430 assessed as time required to complete extermination of bacteria at 0.2 mg/mL by time-kill assay; method in brief: as §2
Escherichia coli [10] = test: Bactericidal activity against Escherichia coli MTCC 1610 assessed as time required to complete extermination of bacteria at 0.2 mg/mL by time-kill assay; method in brief: as §2
Shigella dysenteriae [11] = test: Bactericidal activity against Shigella dysenteriae assessed as time required to complete extermination of bacteria at 0.2 mg/mL by time-kill assay
Vibrio cholerae [12] = test: Bactericidal activity against Vibrio cholerae MTCC 3904 assessed as time required to complete extermination of bacteria by time-kill assay
Vibrio cholerae [13] = test: Antibacterial activity against Vibrio cholerae MTCC 3904 assessed as zone of growth inhibition after 18 to 24 hrs by Kirby-Bauer agar diffusion method
Shigella dysenteriae [14] = test: Antibacterial activity against Shigella dysenteriae assessed as zone of growth inhibition at after 18 to 24 hrs by Kirby-Bauer agar diffusion method
Bacillus cereus [15] = test: Antibacterial activity against Bacillus cereus MTCC 430 assessed as zone of growth inhibition after 18 to 24 hrs by Kirby-Bauer agar diffusion method; method in brief: as §1
Shigella dysenteriae [16] = test: Bactericidal activity against Shigella dysenteriae assessed as time required to complete extermination of bacteria by time-kill assay
Bacillus cereus [17] = test: Bactericidal activity against Bacillus cereus MTCC 430 assessed as time required to complete extermination of bacteria by time-kill assay; method in brief: as §2
Staphylococcus aureus [18] = test: Bactericidal activity against Staphylococcus aureus MTCC 3160 assessed as time required to complete extermination of bacteria by time-kill assay; method in brief: as §2

Structure (SMILES) | zone of inhibition at 200 µg/mL (Shigella dysenteriae [1]) | zone of inhibition at 200 µg/mL (Staphylococcus aureus [2]) | zone of inhibition at 200 µg/mL (Bacillus cereus [3]) | zone of inhibition at 200 µg/mL (Vibrio cholerae [6]) | other results
CC(C)c1ccc(-c2nc3ccccc3s2)cc1 | 15 mm | 13 mm | 20 mm | – | log reduction in bacterial count (Bacillus cereus [4]): 3; Time (Staphylococcus aureus [5]): <48 h
c1coc(Cn2c(-c3ccco3)nc3ccccc32)c1 | 12 mm | 10 mm | – | 13 mm | Time (Staphylococcus aureus [5]): <48 h
CCOc1cc(Cn2c(-c3ccc(O)c(OCC)c3)nc3ccccc32)ccc1O | – | 23 mm | – | – | zone of inhibition at 200 µg/mL (Escherichia coli [7]): 14 mm; Time (Staphylococcus aureus [5]): <24 h
Oc1ccc(Cn2c(-c3ccc(O)cc3)nc3ccccc32)cc1 | 11 mm | – | – | – | –
COc1cc(-c2nc3ccccc3s2)cc(OC)c1OC | 23 mm | – | – | – | –
CCOc1ccc(-c2nc3ccccc3s2)cc1 | 16 mm | 16 mm | 22 mm | 15 mm | zone of inhibition at 200 µg/mL (Escherichia coli [7]): 12 mm; log reduction in bacterial count (Bacillus cereus [4]): 3; Time (Staphylococcus aureus [5]): <48 h
c1ccc(Cn2c(-c3ccccc3)nc3ccccc32)cc1 | 23 mm | 10 mm | 22 mm | 33 mm | zone of inhibition at 200 µg/mL (Escherichia coli [7]): 19 mm; log reduction in bacterial count (Bacillus cereus [4]): 3; Time (Vibrio cholerae [8]): <24 h
Cc1ccc(Cn2c(-c3ccc(C)cc3)nc3ccccc32)cc1 | 13 mm | 12 mm | – | 18 mm | –
CN(C)c1ccc(Cn2c(-c3ccc(N(C)C)cc3)nc3ccccc32)cc1 | 16 mm | 11 mm | – | 17 mm | –
CC(C)(C)c1ccc(Cn2c(-c3ccc(C(C)(C)C)cc3)nc3ccccc32)cc1 | 13 mm | – | 12 mm | 21 mm | zone of inhibition at 200 µg/mL (Escherichia coli [7]): 17 mm
Oc1ccc(Br)cc1Cn1c(-c2cc(Br)ccc2O)nc2ccccc21 | – | – | 33 mm | – | zone of inhibition at 200 µg/mL (Escherichia coli [7]): 17 mm; Time (Bacillus cereus [9]): <24 h
Fc1ccc(Cn2c(-c3ccc(F)cc3)nc3ccccc32)cc1 | – | 10 mm | 18 mm | – | –
FC(F)(F)Oc1ccc(Cn2c(-c3ccc(OC(F)(F)F)cc3)nc3ccccc32)cc1 | 11 mm | 10 mm | – | 23 mm | Time (Staphylococcus aureus [5]): <48 h; Time (Vibrio cholerae [8]): <24 h
Clc1ccc(Cn2c(-c3ccc(Cl)c(Cl)c3)nc3ccccc32)cc1Cl | 11 mm | – | – | – | –
C(=C/c1nc2ccccc2n1C/C=C/c1ccccc1)/c1ccccc1 | – | – | 14 mm | 11 mm | –
CCCCCCCn1c(CCCCCC)nc2ccccc21 | 21 mm | 12 mm | 15 mm | 16 mm | –
O=[N+]([O-])c1cccc(Cn2c(-c3cccc([N+](=O)[O-])c3)nc3ccccc32)c1 | – | 10 mm | – | 13 mm | –
FC(F)(F)c1ccc(Cn2c(-c3ccc(C(F)(F)F)cc3)nc3ccccc32)cc1 | 19 mm | 22 mm | – | 13 mm | zone of inhibition at 200 µg/mL (Escherichia coli [7]): 22 mm; Time (Escherichia coli [10]): <48 h
Brc1ccc(Cn2c(-c3ccc(Br)cc3)nc3ccccc32)cc1 | 13 mm | – | 15 mm | 16 mm | –
CCc1ccccc1-c1nc2ccccc2s1 | 35 mm | 13 mm | 21 mm | 16 mm | zone of inhibition at 200 µg/mL (Escherichia coli [7]): 11 mm; log reduction in bacterial count (Bacillus cereus [4]): 3; Time (Shigella dysenteriae [11]): 72 h
CCOc1ccc(-c2nc3ccccc3s2)cc1OC | 15 mm | 12 mm | – | 16 mm | –
COc1ccc(Br)cc1-c1nc2ccccc2s1 | – | 12 mm | 21 mm | 17 mm | –
O=[N+]([O-])c1ccc(-c2nc3ccccc3s2)cc1 | 13 mm | – | 14 mm | – | –
Oc1ccc(-c2nc3ccccc3s2)cc1 | – | – | 19 mm | 18 mm | Time (Bacillus cereus [9]): <24 h
O=C(O)c1cn(C2CC2)c2cc(N3CCNCC3)c(F)cc2c1=O [CIPROFLOXACIN] | – | – | – | – | Time (Vibrio cholerae [12]): 48 h; diameter of the inhibition zone (DIZ) (Vibrio cholerae [13]): 24 mm; diameter of the inhibition zone (DIZ) (Shigella dysenteriae [14]): 14 mm; diameter of the inhibition zone (DIZ) (Bacillus cereus [15]): 14 mm; Time (Shigella dysenteriae [16]): <72 h; Time (Bacillus cereus [17]): 48 h; Time (Staphylococcus aureus [18]): 48 h
